Assay results reported in ChEMBL document CHEMBL3627612, “Hirsutinolide Series Inhibit Stat3 Activity, Alter GCN1, MAP1B, Hsp105, G6PD, Vimentin, TrxR1, and Importin α-2 Expression, and Induce Antitumor Effects against Human Glioma” (J Med Chem, 2015).
Calls of active or inactive are those of the source. The rule behind the calls is not given here.

Tests used:
[1] = Cytotoxicity against mouse NIH/3T3 cells at 2.5 uM by trypan blue exclusion with phase contrast microscopy; assay type: cell-based; conditions: nih3t3, 2.5 µM
[2] = tested on: U-251; assay: Antimitotic activity in human U251MG cells assessed as defect in chromatid structure at 8 uM after 15 hrs confocal microscopic analysis; assay type: functional, cell-based
Method in brief: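 U251MG on coverslips synchronized by double thymidine block (2 mM), released 9 h, treated 15 h (8 μM; paclitaxel 100 nM). Fixed 4% paraformaldehyde, digitonin-permeabilized, BSA-blocked, stained for β-tubulin and MAP1B with DAPI counterstain; chromatid structure and segregation scored by confocal microscopy.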

[3] = target: Stalled ribosome sensor GCN1 (Homo sapiens) (UniProt Q92616); assay: Decrease in GCN1 expression in human U251MG cells at 5 uM for 1 hr by mass spectrometry relative to control; assay type: functional, cell-based; conditions: U-251
Stalled ribosome sensor GCN1 (Homo sapiens), sequence (Q92616 whole entry): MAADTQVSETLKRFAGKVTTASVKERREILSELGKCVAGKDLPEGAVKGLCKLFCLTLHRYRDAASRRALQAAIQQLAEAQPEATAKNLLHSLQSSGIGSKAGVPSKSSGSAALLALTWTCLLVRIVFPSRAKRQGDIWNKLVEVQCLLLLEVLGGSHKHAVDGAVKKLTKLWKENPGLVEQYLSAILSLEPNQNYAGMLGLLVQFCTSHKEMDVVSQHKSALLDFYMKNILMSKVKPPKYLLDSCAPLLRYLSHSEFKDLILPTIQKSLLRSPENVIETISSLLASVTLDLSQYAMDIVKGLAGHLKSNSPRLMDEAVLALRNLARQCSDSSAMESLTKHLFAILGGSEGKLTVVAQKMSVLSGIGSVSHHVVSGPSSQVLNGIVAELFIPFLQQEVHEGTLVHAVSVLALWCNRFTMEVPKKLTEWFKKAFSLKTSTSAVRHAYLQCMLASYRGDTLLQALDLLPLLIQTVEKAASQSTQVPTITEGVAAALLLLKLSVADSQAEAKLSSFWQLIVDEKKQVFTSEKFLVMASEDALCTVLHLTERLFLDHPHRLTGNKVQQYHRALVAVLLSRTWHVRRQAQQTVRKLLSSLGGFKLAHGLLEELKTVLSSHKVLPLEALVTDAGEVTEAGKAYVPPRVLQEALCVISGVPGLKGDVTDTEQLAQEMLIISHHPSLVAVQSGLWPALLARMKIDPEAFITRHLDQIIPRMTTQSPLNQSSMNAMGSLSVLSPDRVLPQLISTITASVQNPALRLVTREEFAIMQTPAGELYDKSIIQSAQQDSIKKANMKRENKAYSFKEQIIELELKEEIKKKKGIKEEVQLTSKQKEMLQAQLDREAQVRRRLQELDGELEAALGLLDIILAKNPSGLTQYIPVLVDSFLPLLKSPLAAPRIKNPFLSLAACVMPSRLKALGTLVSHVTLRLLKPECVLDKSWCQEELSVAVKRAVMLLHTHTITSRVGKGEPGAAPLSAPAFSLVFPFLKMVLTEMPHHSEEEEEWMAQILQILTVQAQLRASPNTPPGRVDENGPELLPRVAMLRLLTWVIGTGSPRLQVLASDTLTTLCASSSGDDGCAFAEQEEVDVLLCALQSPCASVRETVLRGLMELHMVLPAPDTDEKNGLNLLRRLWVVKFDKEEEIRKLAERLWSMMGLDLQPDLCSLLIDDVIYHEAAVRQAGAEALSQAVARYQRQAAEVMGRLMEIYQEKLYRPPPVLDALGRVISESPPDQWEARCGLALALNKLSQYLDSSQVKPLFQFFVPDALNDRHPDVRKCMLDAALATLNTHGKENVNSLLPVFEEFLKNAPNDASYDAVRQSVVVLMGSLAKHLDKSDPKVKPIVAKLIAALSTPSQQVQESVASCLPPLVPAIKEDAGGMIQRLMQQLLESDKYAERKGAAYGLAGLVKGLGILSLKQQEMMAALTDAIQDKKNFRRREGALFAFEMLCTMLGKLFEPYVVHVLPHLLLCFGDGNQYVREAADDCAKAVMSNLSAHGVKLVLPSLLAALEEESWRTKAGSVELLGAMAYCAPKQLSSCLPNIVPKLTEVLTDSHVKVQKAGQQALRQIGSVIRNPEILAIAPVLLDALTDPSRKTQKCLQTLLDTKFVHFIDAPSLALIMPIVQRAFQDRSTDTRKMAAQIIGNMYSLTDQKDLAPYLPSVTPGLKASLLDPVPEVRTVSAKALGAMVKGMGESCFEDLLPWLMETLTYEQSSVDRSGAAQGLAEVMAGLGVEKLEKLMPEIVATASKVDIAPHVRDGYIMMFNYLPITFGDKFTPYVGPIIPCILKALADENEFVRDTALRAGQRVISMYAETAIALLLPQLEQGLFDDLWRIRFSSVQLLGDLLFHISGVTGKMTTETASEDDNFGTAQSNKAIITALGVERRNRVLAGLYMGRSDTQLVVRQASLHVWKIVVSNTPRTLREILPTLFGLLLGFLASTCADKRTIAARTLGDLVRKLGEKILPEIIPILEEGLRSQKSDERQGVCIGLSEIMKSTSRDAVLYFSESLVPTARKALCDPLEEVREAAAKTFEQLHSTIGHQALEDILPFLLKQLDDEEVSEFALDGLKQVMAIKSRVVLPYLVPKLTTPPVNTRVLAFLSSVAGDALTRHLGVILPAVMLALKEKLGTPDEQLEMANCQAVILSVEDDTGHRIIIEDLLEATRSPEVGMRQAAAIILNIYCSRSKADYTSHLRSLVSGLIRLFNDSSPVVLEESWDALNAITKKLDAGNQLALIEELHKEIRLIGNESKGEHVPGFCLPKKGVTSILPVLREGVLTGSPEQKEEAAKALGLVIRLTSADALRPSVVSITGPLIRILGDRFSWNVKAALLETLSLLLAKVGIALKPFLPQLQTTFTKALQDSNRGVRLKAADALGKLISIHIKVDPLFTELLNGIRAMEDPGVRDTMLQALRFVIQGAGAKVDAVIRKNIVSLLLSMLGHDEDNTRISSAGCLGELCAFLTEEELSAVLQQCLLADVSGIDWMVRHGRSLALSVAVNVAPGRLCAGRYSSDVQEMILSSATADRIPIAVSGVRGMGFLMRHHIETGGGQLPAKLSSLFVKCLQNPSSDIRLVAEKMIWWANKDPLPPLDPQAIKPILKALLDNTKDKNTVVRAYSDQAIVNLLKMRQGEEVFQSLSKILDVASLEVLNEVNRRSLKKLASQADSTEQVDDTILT
Method in brief: (§1)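 U251MG cells treated 1 h with 5 μM compound; whole-cell lysates analyzed by global proteomics mass spectrometry; protein levels expressed relative to DMSO-treated cells.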

[4] = target: Microtubule-associated protein 1B (Homo sapiens) (UniProt P46821); assay: Decrease in MAP1B expression in human U251MG cells at 5 uM for 1 hr by mass spectrometry relative to control; assay type: functional, cell-based; conditions: U-251; method in brief: as §1
Microtubule-associated protein 1B (Homo sapiens), sequence (P46821 2-2206 limits assumed): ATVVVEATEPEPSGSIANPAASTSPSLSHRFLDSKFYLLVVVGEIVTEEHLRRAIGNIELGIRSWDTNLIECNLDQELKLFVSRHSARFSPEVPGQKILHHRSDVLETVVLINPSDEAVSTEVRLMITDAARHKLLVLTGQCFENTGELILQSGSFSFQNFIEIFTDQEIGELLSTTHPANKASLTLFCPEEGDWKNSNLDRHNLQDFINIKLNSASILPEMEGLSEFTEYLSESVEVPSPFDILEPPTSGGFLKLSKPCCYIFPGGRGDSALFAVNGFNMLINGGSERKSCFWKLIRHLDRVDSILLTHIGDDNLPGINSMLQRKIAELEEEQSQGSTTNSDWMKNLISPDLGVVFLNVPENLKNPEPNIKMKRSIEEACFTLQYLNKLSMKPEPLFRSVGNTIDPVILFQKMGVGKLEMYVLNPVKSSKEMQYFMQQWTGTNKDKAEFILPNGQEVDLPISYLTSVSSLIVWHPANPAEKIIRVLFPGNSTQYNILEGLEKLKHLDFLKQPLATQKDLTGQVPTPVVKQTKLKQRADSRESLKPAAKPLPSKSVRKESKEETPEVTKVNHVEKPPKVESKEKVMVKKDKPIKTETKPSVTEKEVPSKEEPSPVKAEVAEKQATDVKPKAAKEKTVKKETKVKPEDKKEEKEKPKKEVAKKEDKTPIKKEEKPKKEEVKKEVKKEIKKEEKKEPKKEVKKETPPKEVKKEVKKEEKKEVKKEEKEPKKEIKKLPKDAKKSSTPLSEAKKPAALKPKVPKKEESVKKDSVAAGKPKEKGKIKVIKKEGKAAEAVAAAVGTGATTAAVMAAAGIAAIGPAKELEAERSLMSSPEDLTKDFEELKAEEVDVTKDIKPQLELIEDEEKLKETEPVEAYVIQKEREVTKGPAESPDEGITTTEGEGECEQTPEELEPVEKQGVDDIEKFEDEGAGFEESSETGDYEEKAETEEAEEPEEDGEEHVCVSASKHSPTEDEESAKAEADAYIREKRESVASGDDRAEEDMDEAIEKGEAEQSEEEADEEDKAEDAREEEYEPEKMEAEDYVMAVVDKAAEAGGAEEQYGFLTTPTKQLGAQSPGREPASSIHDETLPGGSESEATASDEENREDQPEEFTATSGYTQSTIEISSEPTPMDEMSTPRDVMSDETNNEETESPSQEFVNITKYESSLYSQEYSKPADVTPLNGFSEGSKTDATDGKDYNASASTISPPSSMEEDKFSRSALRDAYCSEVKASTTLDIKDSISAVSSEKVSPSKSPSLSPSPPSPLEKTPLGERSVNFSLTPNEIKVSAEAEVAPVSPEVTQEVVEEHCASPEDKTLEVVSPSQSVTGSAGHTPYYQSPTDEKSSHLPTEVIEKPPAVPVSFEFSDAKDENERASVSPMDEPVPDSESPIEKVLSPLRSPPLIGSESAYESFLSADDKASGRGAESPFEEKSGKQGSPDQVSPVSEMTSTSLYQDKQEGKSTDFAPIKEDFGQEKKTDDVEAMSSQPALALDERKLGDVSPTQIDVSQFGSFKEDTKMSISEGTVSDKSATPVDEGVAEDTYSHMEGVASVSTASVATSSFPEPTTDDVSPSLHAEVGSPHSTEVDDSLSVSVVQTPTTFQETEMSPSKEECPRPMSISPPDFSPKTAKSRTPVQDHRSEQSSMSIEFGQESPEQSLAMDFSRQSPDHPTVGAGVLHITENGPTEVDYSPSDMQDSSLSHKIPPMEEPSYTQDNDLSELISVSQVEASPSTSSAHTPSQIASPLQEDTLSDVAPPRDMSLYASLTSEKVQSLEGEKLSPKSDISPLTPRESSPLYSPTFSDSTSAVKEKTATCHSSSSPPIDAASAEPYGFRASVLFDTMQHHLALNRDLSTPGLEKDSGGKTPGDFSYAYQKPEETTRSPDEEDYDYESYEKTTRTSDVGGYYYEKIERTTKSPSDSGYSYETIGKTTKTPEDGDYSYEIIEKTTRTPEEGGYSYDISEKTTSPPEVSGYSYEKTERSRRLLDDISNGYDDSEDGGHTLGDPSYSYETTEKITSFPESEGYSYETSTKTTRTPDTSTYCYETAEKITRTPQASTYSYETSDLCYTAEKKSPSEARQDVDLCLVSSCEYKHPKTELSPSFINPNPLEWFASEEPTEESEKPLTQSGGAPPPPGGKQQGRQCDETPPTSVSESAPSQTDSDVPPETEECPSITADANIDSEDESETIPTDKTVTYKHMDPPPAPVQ
Microtubule-associated protein 1B (Homo sapiens), sequence (P46821 2207-2468 limits assumed): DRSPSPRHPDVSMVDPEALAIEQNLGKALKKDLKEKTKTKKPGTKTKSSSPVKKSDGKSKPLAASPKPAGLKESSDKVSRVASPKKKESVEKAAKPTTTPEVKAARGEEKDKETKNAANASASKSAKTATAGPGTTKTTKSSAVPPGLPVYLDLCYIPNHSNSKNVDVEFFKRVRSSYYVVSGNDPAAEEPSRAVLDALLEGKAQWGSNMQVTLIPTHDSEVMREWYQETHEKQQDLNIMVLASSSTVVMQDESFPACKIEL

[5] = tested on: U-251; assay: Increase in importin subunit alpha2 expression in human U251MG cells at 5 uM for 1 hr by mass spectrometry relative to control; assay type: functional
Method in brief: (§2)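 Global proteomic mass spectrometry of lysates from U251MG cells treated 1 h with 5 μM compound; protein levels expressed relative to DMSO-treated cells.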

[6] = target: Stalled ribosome sensor GCN1 (Homo sapiens) (UniProt Q92616); assay: Decrease in GCN1 expression in human U251MG cells at 5 uM for 2 hrs by immunoblot analysis; assay type: functional, cell-based; conditions: U-251
[7] = tested on: U-251; assay: Increase in importin subunit alpha2 expression in human U251MG cells at 5 uM for 2 hrs by immunoblot analysis; assay type: functional, cell-based
[8] = Decrease in vimentin expression in human U251MG cells at 5 uM for 2 hrs by immunoblot analysis; assay type: functional, cell-based; conditions: U-251
[9] = Decrease in G6PD expression in human U251MG cells at 5 uM for 2 hrs by immunoblot analysis; assay type: functional, cell-based; conditions: U-251
[10] = target: Microtubule-associated protein 1B (Homo sapiens) (UniProt P46821); assay: Decrease in MAP1B expression in human U251MG cells at 5 uM for 2 hrs by immunoblot analysis; assay type: functional, cell-based; conditions: U-251
[11] = target: Stalled ribosome sensor GCN1 (Homo sapiens) (UniProt Q92616); assay: Decrease in GCN1 expression in human U373MG cells at 5 uM for 2 hrs by immunoblot analysis; assay type: functional, cell-based; conditions: U-373MG ATCC
[12] = target: Heat shock protein 105 kDa (Homo sapiens) (UniProt Q92598); assay: Decrease in Hsp105 expression in human U373MG cells at 5 uM for 2 hrs by immunoblot analysis; assay type: functional, cell-based; conditions: U-373MG ATCC
[13] = tested on: U373 MG; assay: Increase in importin subunit alpha2 expression in human U373MG cells at 5 uM for 2 hrs by immunoblot analysis; assay type: functional, cell-based; conditions: U-373MG ATCC
[14] = Decrease in TrxR1 expression in human U373MG cells at 5 uM for 2 hrs by immunoblot analysis; assay type: functional, cell-based; conditions: U-373MG ATCC
[15] = target: Microtubule-associated protein 1B (Homo sapiens) (UniProt P46821); assay: Decrease in MAP1B expression in human U373MG cells at 5 uM for 2 hrs by immunoblot analysis; assay type: functional, cell-based; conditions: U-373MG ATCC
[16] = target: Stalled ribosome sensor GCN1 (Homo sapiens) (UniProt Q92616); assay: Decrease in GCN1 expression in human Glioma (G22) patient derived xenograft cells at 5 uM for 2 hrs by immunoblot analysis; assay type: functional; conditions: Glioma cell
[17] = target: Heat shock protein 105 kDa (Homo sapiens) (UniProt Q92598); assay: Decrease in Hsp105 expression in human Glioma (G22) patient derived xenograft cells at 5 uM for 2 hrs by immunoblot analysis; assay type: functional; conditions: Glioma cell
[18] = tested on: Glioma cell; assay: Increase in importin subunit alpha2 expression in human Glioma (G22) patient derived xenograft cells at 5 uM for 2 hrs by immunoblot analysis; assay type: functional
[19] = Decrease in TrxR1 expression in human Glioma (G22) patient derived xenograft cells at 5 uM for 2 hrs by immunoblot analysis; assay type: functional; conditions: Glioma cell
[20] = Decrease in vimentin expression in human Glioma (G22) patient derived xenograft cells at 5 uM for 2 hrs by immunoblot analysis; assay type: functional; conditions: Glioma cell
[21] = Decrease in G6PD expression in human Glioma (G22) patient derived xenograft cells at 5 uM for 2 hrs by immunoblot analysis; assay type: functional; conditions: Glioma cell
[22] = target: Microtubule-associated protein 1B (Homo sapiens) (UniProt P46821); assay: Decrease in MAP1B expression in human Glioma (G22) patient derived xenograft cells at 5 uM for 2 hrs by immunoblot analysis; assay type: functional; conditions: Glioma cell
[23] = tested on: U-251; assay: Antitumor activity against human U251MG cells xenografted in mouse assessed as decrease in tumor growth at 2 mg/kg three times a week for 33 days administered via oral gavage; assay type: functional, organism-based
Method in brief: (§3)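 Female athymic nude mice, 4 weeks old, given subcutaneous flank injections of 7.3×10^6 U251MG cells in PBS/matrigel; dosing began at 170–250 mm3 tumors (day 20). Oral gavage 2 mg/kg, vehicle 1% DMSO, for 33 days. Caliper volumes V = 0.52×a²×b, compared with vehicle by paired t test; tumor lysates immunoblotted for pStat3, Stat3, GAPDH.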

[24] = tested on: U-251; assay: Antitumor activity against human U251MG cells xenografted in mouse assessed as decrease in Stat3 level in tumor at 2 mg/kg three times a week for 33 days administered via oral gavage by immunoblot analysis; assay type: functional, organism-based; method in brief: as §3
[25] = tested on: Mus musculus; assay: Toxicity in mouse xenografted with U251MG cells assessed as effect on body weight at 2 mg/kg three times a week for 33 days administered via oral gavage; assay type: organism-based, U-251; conditions: in vivo, 792 h
Method in brief: (§4)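 Four-week-old female athymic nude mice, injected subcutaneously in the left flank with 7.3×10^6 U251MG cells in PBS/matrigel (1:1). Tumors of 170–250 mm^3 formed by day 20, and groups were matched for mean size. Dosing was 2 mg/kg by oral gavage, three times weekly for 33 days, with 1% DMSO vehicle. Animals were monitored daily and weighed every 3 days.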

[26] = tested on: Mus musculus; assay: Toxicity in mouse xenografted with U251MG cells assessed as loss of appetite at 2 mg/kg three times a week for 33 days administered via oral gavage; assay type: organism-based, U-251; conditions: in vivo, 792 h; method in brief: as §4
[27] = Decrease in TNAP2 expression in human U251MG cells at 5 uM for 1 hr by mass spectrometry relative to control; assay type: functional, cell-based; conditions: U-251; method in brief: as §2
[28] = target: T1, Signal transducer and activator of transcription 3 (Homo sapiens, UniProt P40763); assay: Inhibition of Stat3 phosphorylation in human U251MG cells transfected with Stat3 flag-tagged N-terminal domain at 5 uM after 1.5 hrs by immunoblot analysis; assay type: cell-based; conditions: U-251
Method in brief: (§5)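 U251MG cells transiently transfected with 7.5–21 μg FLAG-Stat3 NTD, CCD, DBD or CTD plasmid, or pcDNA3 mock. Re-seeded 24 h later; after another 18 h, treated with or without 5 μM compound for 1.5 h. Whole-cell lysates immunoblotted for FLAG, pY705Stat3, Stat3, GAPDH. 0.025% DMSO control. Representative of 2 independent determinations.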

[29] = target: T1, Signal transducer and activator of transcription 3; assay: Inhibition of Stat3 phosphorylation in human U251MG cells transfected with Stat3 flag-tagged coliled coil domain at 5 uM after 1.5 hrs by immunoblot analysis; assay type: cell-based; conditions: U-251; method in brief: as §5
[30] = target: T1, Signal transducer and activator of transcription 3; assay: Inhibition of Stat3 phosphorylation in human U251MG cells transfected with Stat3 flag-tagged C-terminal domain at 5 uM after 1.5 hrs by immunoblot analysis; assay type: cell-based; conditions: U-251; method in brief: as §5

SMILES | Activity [2] | fold change (FC) [4] | fold change (FC) [5] | inhibition [6] | Activity [7] | inhibition [8] | inhibition [9] | inhibition [10] | inhibition [11] | inhibition [12] | Activity [13] | inhibition [14] | inhibition [15] | inhibition [16] | inhibition [17] | Activity [18] | inhibition [19] | inhibition [20] | inhibition [21] | inhibition [22] | other results
C/C=C(\C)C(=O)OCC1=C2/C(=C\[C@@]3(C)CC[C@](O)(O3)[C@H](C)C[C@@H]2O)OC1=O | Active | 0.413 | 2.421 | Active | Active | Active | Active | Active | Active | Active | Active | Active | Active | Active | Active | Active | Active | Active | Active | Active | Activity [1]: Non-toxic; fold change (FC) [3]: 0.555; Activity [23]: Active; Activity [24]: Active; Activity [25]: Non-toxic; Activity [26]: Non-toxic
C/C=C(\C)C(=O)O[C@H]1C[C@@H](C)[C@]2(O)CC[C@](C)(/C=C3/OC(=O)C(COC(C)=O)=C31)O2 | Active | 0.649 | 2.0137 | Active | Active | Active | Active | Active | Active | Active | Active | Active | Active | Active | Active | Active | Active | Active | Active | Active | fold change (FC) [27]: 0.449; Activity [23]: Active; Activity [24]: Active; Activity [25]: Non-toxic; Activity [26]: Non-toxic; inhibition [28]: Active; inhibition [29]: Active; inhibition [30]: Active
